Source: PubChem
PDI inh: PDI (human) enzyme inhibition; AID 588391; PDI insulin aggregation turbidity, A650, 90 min; P07237; inhibition, % at 10 µM; 0.052% of 350,000 active;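 active means mean inhibition across replicates of 30% or more, whatever share of single replicates reach that level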
TbMetRS inhib: blocks T. brucei methionyl-tRNA synthetase activity; 0.4% of 360,000 active; purified T. brucei MetRS, ATP depletion, Kinase-Glo luminescence; inhibition, % at 11.9 µM; AID 624268;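 active means inhibition above a per-plate cutoff of the control wells' mean inhibition plus 3 SD, cut at about 5.5% in these data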;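 further: 0% = DMSO wells median and 100% = median of wells with control inhibitor compound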
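Assay system: T. brucei methionyl-tRNA synthetase, purified | Medium: HEPES buffer with MgCl2, KCl, DTT, spermine, BSA, pyrophosphatase | Compound: 11.9 µM single point | Incubation: 15 min enzyme-compound preincubation, 2 h reaction, 10 min detection, 25 °C | Measured by: Kinase-Glo luciferase luminescence reporting remaining unconsumed ATP | Measure: % inhibition normalized to control-well medians | Replication: Singlicate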
ERp5 block: blocks human ERp5 reductase activity on insulin; ERp5 insulin aggregation, absorbance 650 nm, 90 min; inhibition, % at 9.99 µM; 0.05% of 350,000 active;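 active means mean replicate inhibition above about 25%, with every replicate also reaching it, limit read from the data, passing the limit was not always enough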
Target sequence (Q15084 whole entry, looked up): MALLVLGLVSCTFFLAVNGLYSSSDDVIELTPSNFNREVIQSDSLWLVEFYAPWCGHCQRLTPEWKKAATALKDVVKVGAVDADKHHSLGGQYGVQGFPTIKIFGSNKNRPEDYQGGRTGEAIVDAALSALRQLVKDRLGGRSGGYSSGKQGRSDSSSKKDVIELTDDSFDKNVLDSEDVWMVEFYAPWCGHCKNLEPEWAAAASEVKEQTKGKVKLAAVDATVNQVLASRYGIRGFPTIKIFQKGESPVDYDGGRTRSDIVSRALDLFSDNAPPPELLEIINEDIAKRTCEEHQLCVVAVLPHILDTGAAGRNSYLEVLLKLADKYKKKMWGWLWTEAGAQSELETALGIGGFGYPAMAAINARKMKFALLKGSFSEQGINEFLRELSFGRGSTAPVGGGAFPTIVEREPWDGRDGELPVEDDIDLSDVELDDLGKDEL
Tb MetRS conf: confirmation of Trypanosoma brucei MetRS inhibitors | shares compounds with TbMetRS inhib | T. brucei MetRS enzyme, luminescence (ATP depletion) | inhibition, % at 11.9 µM | 93% of 1,400 active | AID 624412; in the data active means inhibition above about 7%
Jurkat cytotox: kills Jurkat cells in T. brucei MetRS counterscreen; shares compounds with TbMetRS inhib; Jurkat cells viability, ATP luminescence; inhibition, % at 8.3 µM; 12% of 1,400 active; in the data active means inhibition above about 15%;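 further: 0% = vehicle and 100% = reference inhibitor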
Tb MetRS inh FP: T. brucei MetRS inhibition, orthogonal assay | shares compounds with TbMetRS inhib | purified T. brucei MetRS, fluorescence polarization | inhibition, % at 11.9 µM | 44% of 1,400 active; in the data active means inhibition above about 17%;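 further: 0% = vehicle wells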
Active calls of the source: *; ? = inconclusive; . = no result given. The list is not random: actives were taken first. Their share in the collection is about 0.4%.

SMILES	PDI inh	TbMetRS inhib	ERp5 block	Tb MetRS conf	Jurkat cytotox	Tb MetRS inh FP
OCC1(CCOc2ccccc2)CCN(Cc2nc3ccc(F)cc3[nH]2)CC1	1.5	7.5*	1.2	21.1*	1.9	0.1
O=C(Cc1c[nH]c2ccccc12)N1CCN(S(=O)(=O)c2ccc(Cl)cc2)CC1	2.4	0.0	-2.8	.	.	.
Cc1noc(C)c1S(=O)(=O)Nc1cccc2c1O[C@@H](CN(C)CC1CCCCC1)[C@@H](C)CN([C@@H](C)CO)C2=O	.	.	-2.6	.	.	.
CN1[C@@H]2Cn3c(ccc(-c4ccccc4)c3=O)[C@H]1[C@@H](C(=O)Nc1nccs1)[C@@H]2CO	.	.	-8.7	.	.	.
C[C@@H]1CN([C@@H](C)CO)C(=O)c2cc(NC(=O)Nc3ccc(C(F)(F)F)cc3)ccc2O[C@@H](C)CCCCO[C@H]1CN(C)S(=O)(=O)c1cccs1	.	.	6.2	.	.	.
Cc1ccc(S(=O)(=O)N(C)C)cc1NC(=O)CSc1nnnn1-c1ccc(O)cc1	25.8	-0.4	0.8	.	.	.
O=C(C1CCC1)N1CC2(C1)[C@H](c1ccccc1)[C@@H](CO)N2CC1CCCC1	.	.	-3.2	.	.	.
Cc1nc(SCC(=O)NCCc2ccccc2)c2c(=O)n(C)c(=O)n(C)c2n1	-7.5	-0.2	0.8	.	.	.
COc1ccc(S(=O)(=O)NC2CC2)cc1-n1cnnn1	1.2	-0.4	3.8	.	.	.
N#Cc1cccc(-c2ccc([C@@H]3[C@H](CO)N4CCCCN(C(=O)Nc5cccc(F)c5)C[C@@H]34)cc2)c1	.	.	-0.3	.	.	.
c1ccc2[nH]c(CSc3nc4ccccc4s3)nc2c1	-5.1	8.1*	.	19.7*	7.5	5.5
Cc1ccc2nc(-c3cccc(NC(=O)c4ccco4)c3)[nH]c2c1	4.2	6.0*	.	9.1*	9.4	56.3*
C=CCNC(=S)NNC(=O)COc1ccc(Br)cc1	-11.0	0.7	-4.9	.	.	.
COc1ccc(Br)cc1CSC(=N)N	-0.8	11.1*	-10.2	2.4	9.3	2.4
O=C(/C=C/c1cccc(O)c1)c1cccnc1	2.0	-0.9	-1.8	.	.	.
C[C@@H]1CCCCO[C@@H](CN(C)CC2CC2)[C@H](C)CN([C@H](C)CO)C(=O)c2cc(NS(C)(=O)=O)ccc2O1	.	.	7.9	.	.	.
CCCn1cnc2cc(NCc3ccccn3)ccc21	-2.7	-0.2	0.3	.	.	.
O=C(C[C@H]1C=C[C@H](NC(=O)NC2CCCCC2)[C@H](CO)O1)NCc1ccc(F)cc1	.	.	-0.9	.	.	.
COc1cccc(-n2c(SC)nnc2-c2c[nH]c3ccccc23)c1	.	12.5*	1.2	22.1*	8.0	13.5
Cc1ccc(S(=O)(=O)N(C)[C@H]2C[C@H]3c4[nH]c5cccc(-c6ccccc6)c5c4CCN3C(=O)[C@H]2[C@H](C)O)cc1	.	.	3.5	.	.	.
COC(=O)c1ccc(/C=N/Nc2nc3ccccc3[nH]2)cc1	0.3	1.8	-6.1	.	.	.
N/N=C(/Cc1nc2ccccc2[nH]1)c1ccc([N+](=O)[O-])cc1	3.1	6.0*	3.5	87.6*	-0.4	66.0*
Cc1ccccc1C(=O)N(C)[C@H]1C[C@H]2c3[nH]c4ccccc4c3CCN2C(=O)[C@H]1[C@H](C)O	-2.9	31.4*	0.1	47.9*	4.2	18.1*
Clc1ccc(OCCCCCN2CCCC2)c(Br)c1	16.8	6.2*	4.9	13.3*	13.3	3.9
C[C@@H]1CN([C@@H](C)CO)C(=O)Cc2cc(NC(=O)Nc3ccc(F)cc3)ccc2O[C@@H]1CN(C)Cc1ccc(C(F)(F)F)cc1	.	.	-0.9	.	.	.
SMILES	PDI inh	TbMetRS inhib	ERp5 block	Tb MetRS conf	Jurkat cytotox	Tb MetRS inh FP
O=C(Nc1ccccc1)Nc1cc(OCC(F)(F)F)cc(OCC(F)(F)F)c1	-3.4	6.9*	5.2	15.0*	89.1*	71.8*
CC#CC[N+](C)(C)CCCCCCCC	4.6	0.0	2.2	.	.	.
O=C(O)CC1S/C(=N/N=C/c2ccc(-c3ccc(Cl)cc3[N+](=O)[O-])o2)NC1=O (configuration not stated)	-10.1	10.8*	.	14.1*	-4.0	12.2
COc1ccccc1NC(=O)N[C@@H]1CC[C@H](CC(=O)NCc2ccc(Cl)c(Cl)c2)O[C@H]1CO	.	.	-4.8	.	.	.
CCCOc1ncnc2c1[nH]c1ccccc12	1.7	0.4	.	.	.	.
COc1ccc2c3c([nH]c2c1)[C@H](CO)N(C(=O)NC1CCCC1)CC31CCN(C(=O)Nc2cccc(F)c2)CC1	.	.	-6.2	.	.	.
COc1ccc(S(=O)(=O)N(C)C[C@H]2Oc3ccc(NC(=O)CCCCCC(=O)Nc4ccccc4N)cc3C(=O)N([C@H](C)CO)C[C@H]2C)cc1	.	.	9.6	.	.	.
O=C(Cc1ccncc1)NCC[C@@H]1CC[C@H](NC(=O)C2CCCCC2)[C@@H](CO)O1	.	.	-0.2	.	.	.
COCC#Cc1ccc([C@@H]2[C@@H](CO)N3C(=O)CN(C(=O)CN4CCOCC4)C[C@@H]23)cc1	.	.	-0.6	.	.	.
CCCN1C[C@H](C)[C@H](OC)CN(C)C(=O)c2cc(NC(=O)c3ccc(F)cc3)ccc2OC[C@@H]1C	.	.	9.7	.	.	.
COc1ccc(S(=O)(=O)Nc2c(C)cccc2C)cc1-n1cnnn1	0.8	5.9*	1.5	2.6	-6.0	0.9
Cc1cc(Cl)ccc1OCc1cn2cccnc2n1	-5.2	11.4*	4.7	21.3*	4.8	1.8
CN(C)C(=O)C[C@H]1C[C@H]2c3cc(NS(C)(=O)=O)ccc3O[C@H]2[C@@H](CO)O1	.	.	33.1*	.	.	.
c1cncc(CN=C2Nc3ccccc3CS2)c1	-7.0	8.6*	5.0	16.6*	-3.8	9.0
Cc1noc(C)c1S(=O)(=O)Nc1cccc2c1O[C@@H](CN(C)C(=O)Nc1ccc(C(F)(F)F)cc1)[C@@H](C)CN([C@H](C)CO)C2=O	.	.	7.4	.	.	.
Nc1nc(Cl)cc(N2CCCC2)n1	-7.4	-0.1	-0.3	.	.	.
Cc1cc2c(c(=O)n1Cc1ccc3c(c1)OCO3)C(c1cccnc1)C(C#N)=C(N)O2 (configuration not stated)	1.3	0.7	.	.	.	.
CO[C@@H]1CN(C)C(=O)c2ccc(NC(=O)c3ccccc3)cc2OC[C@@H](C)N(CC2CC2)C[C@H]1C	.	.	-13.1	.	.	.
O=C(CNC(=O)Cc1ccccc1)N=Nc1c(O)[nH]c2ccccc12	0.2	-0.1	4.9	.	.	.
COc1ccccc1CN(C)C[C@H]1OCc2cn(nn2)CCCC(=O)N([C@@H](C)CO)C[C@H]1C	.	.	-0.3	.	.	.
CC(C)Cc1nc2ccccc2[nH]1	8.3	-0.4	1.0	.	.	.
Cc1ccc2nc(CCCc3nc4ccc(C)cc4[nH]3)[nH]c2c1	-2.3	0.9	0.8	.	.	.
Cc1cc(C)c(C)c(S(=O)(=O)Nc2cccc(-n3cnnn3)c2)c1C	-0.5	7.3*	5.5	16.9*	8.9	6.3
Clc1ccc(CN=C2Nc3ccccc3CS2)cc1	-3.6	12.2*	.	25.4*	1.5	14.4
COc1ccccc1CC(Cc1nc2ccccc2[nH]1)c1nc2ccccc2[nH]1 (configuration not stated)	-2.1	5.7*	7.3	10.8*	3.0	2.7
Cc1ccc2[nH]c(=O)c(CN(CCN3CCOCC3)C(=O)Nc3ccc(F)cc3)cc2c1	2.3	5.9*	.	9.1*	3.1	-0.3
CCCN(C)C[C@H]1Oc2ncc(-c3cccc(C#N)c3)cc2C(=O)N([C@H](C)CO)C[C@@H]1C	.	.	10.9	.	.	.
COc1cc(/C=C2\SC(=S)N(NS(=O)(=O)c3ccc(C)cc3)C2=O)ccc1O	?	5.1	-5.8	.	.	.
